Test results as given in ChEMBL document CHEMBL4706620, “Design, synthesis, biological activity evaluation of 3-(4-phenyl-1H-imidazol-2-yl)-1H-pyrazole derivatives as potent JAK 2/3 and aurora A/B kinases multi-targeted inhibitors” (Eur J Med Chem, 2021).
pIC50: −log10 of the molar value.

What was measured:
[1] = tested on: K562; assay: Antiproliferative activity against human K562 cells assessed as reduction in cell growth measured after 72 hrs by CCK8 assay; assay type: functional, cell-based; details: K562, 72 h
[2] = tested on: HCT-116; assay: Cell cycle arrest in human HCT116 cells assessed as accumulation of diploid cells at G1 phase at 1 uM incubated for 48 hrs by propidium iodide staining based flow cytometric analysis (reference value: 77.62 %); assay type: functional
[3] = organism: Homo sapiens; assay: Selectivity for JAK3 (unknown origin) over Aurora B (unknown origin)
[4] = Cytotoxicity against HCoEpiC assessed as reduction in cell growth measured after 72 hrs by CCK8 assay; details: Homo sapiens
[5] = tested on: K562; assay: Cell cycle arrest in human K562 cells assessed as accumulation of diploid cells at S phase at 10 uM incubated for 48 hrs by propidium iodide staining based flow cytometric analysis (reference value: 35.94 %); assay type: functional
[6] = tested on: K562; assay: Cell cycle arrest in human K562 cells assessed as accumulation of diploid cells at G1 phase at 20 uM incubated for 48 hrs by propidium iodide staining based flow cytometric analysis (reference value: 56.33 %); assay type: functional
[7] = tested on: K562; assay: Cell cycle arrest in human K562 cells assessed as accumulation at […] phase at 1 uM incubated for 48 hrs by propidium iodide staining based flow cytometric analysis (reference value: 1.90 %); assay type: functional
[8] = tested on: HCT-116; assay: Cell cycle arrest in human HCT116 cells assessed as accumulation of diploid cells at S phase at 20 uM incubated for 48 hrs by propidium iodide staining based flow cytometric analysis (reference value: 11.92 %); assay type: functional
[9] = tested on: K562; assay: Cell cycle arrest in human K562 cells assessed as accumulation of diploid cells at G2 phase at 1 uM incubated for 48 hrs by propidium iodide staining based flow cytometric analysis (reference value: 7.73 %); assay type: functional
[10] = tested on: K562; assay: Cell cycle arrest in human K562 cells assessed as accumulation of diploid cells at S phase at 1 uM incubated for 48 hrs by propidium iodide staining based flow cytometric analysis (reference value: 35.94 %); assay type: functional
[11] = biological target: T1, Aurora kinase A (Homo sapiens) (UniProt O14965); assay: Inhibition of Aurora A phosphorylation in human HCT116 cells incubated for 48 hrs by Western blot analysis; assay type: cell-based; details: HCT-116, dose 1-20 µM
T1 sequence (whole entry): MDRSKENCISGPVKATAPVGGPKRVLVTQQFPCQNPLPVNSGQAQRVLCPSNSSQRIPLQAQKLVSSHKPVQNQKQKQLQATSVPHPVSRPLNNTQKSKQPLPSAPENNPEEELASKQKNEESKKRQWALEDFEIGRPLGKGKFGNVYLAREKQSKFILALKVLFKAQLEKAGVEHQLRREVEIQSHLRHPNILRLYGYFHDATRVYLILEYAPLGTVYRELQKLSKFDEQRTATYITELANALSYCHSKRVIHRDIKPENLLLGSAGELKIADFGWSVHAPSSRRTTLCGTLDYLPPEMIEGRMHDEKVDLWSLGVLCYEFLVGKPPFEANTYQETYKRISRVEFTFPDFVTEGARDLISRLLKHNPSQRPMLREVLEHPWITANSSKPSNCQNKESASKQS
Outline: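 K562 or HCT116 cells treated 48 h at 1, 10 and 20 µM alongside untreated control; lysed in cold RIPA, protein by BCA, SDS-PAGE, nitrocellulose transfer, 5% milk block, primary antibody overnight at 4 °C, secondary 1 h; p-Aurora A, p-Aurora B, p-STAT3, p-STAT5 probed with GAPDH loading control.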

[12] = biological target: Aurora kinase B (Homo sapiens, UniProt Q96GD4); assay: Inhibition of Aurora B (unknown origin) incubated for 40 mins in presence of ATP by Kinase-glo luminescence assay
Outline: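 Kinase reaction at 30 °C for 40 min in 40 mM Tris pH 7.4, 10 mM MgCl2, 0.1 mg/ml BSA, 1 mM DTT, 10 µM ATP, kinase plus substrate; compounds added from 10% DMSO dilutions (1% DMSO final). Remaining ATP measured by Kinase-Glo Plus luminescence; IC50 from nonlinear regression, normalized dose-response fit.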

[13] = tested on: HCT-116; assay: Cell cycle arrest in human HCT116 cells assessed as accumulation of diploid cells at S phase at 10 uM incubated for 48 hrs by propidium iodide staining based flow cytometric analysis (reference value: 11.92 %); assay type: functional
[14] = organism: Homo sapiens; assay: Selectivity for JAK2 (unknown origin) over Aurora B (unknown origin)
[15] = biological target: T2, Tyrosine-protein kinase JAK3 (Homo sapiens, UniProt P52333); assay: Inhibition of JAK3 (unknown origin) incubated for 40 mins in presence of ATP by Kinase-glo luminescence assay
T2 sequence (P52333 whole entry): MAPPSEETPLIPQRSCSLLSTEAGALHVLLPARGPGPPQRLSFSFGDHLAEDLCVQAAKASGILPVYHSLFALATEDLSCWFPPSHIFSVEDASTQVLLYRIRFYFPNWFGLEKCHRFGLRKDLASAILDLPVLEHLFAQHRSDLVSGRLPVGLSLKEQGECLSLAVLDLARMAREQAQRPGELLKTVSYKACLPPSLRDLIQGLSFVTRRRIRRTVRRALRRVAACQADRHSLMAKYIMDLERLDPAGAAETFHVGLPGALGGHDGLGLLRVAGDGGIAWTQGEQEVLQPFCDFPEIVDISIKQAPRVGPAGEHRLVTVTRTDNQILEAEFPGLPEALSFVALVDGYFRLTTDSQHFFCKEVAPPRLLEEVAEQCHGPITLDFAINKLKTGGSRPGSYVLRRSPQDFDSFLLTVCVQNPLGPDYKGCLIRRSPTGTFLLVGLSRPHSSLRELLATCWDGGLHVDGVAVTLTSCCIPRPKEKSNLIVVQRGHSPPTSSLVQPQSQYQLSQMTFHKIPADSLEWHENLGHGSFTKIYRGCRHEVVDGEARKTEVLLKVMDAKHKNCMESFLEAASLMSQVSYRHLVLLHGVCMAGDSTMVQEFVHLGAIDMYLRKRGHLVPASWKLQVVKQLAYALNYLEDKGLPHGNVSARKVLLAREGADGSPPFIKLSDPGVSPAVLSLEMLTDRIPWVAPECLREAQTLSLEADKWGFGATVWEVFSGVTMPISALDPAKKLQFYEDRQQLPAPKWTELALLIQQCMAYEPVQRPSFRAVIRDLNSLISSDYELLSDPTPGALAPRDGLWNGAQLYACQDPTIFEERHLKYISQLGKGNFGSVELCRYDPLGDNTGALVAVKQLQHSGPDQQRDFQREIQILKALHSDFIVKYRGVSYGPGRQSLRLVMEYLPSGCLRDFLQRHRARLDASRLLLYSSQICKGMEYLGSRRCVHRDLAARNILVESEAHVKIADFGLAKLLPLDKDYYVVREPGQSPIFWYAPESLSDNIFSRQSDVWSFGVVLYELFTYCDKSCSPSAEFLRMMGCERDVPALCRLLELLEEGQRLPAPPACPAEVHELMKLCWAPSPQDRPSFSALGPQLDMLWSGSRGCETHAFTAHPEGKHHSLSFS

[16] = tested on: HCT-116; assay: Cell cycle arrest in human HCT116 cells assessed as accumulation of diploid cells at G2 phase at 20 uM incubated for 48 hrs by propidium iodide staining based flow cytometric analysis (reference value: 10.46 %); assay type: functional

Aurora kinase B, sequence (Q96GD4 whole entry): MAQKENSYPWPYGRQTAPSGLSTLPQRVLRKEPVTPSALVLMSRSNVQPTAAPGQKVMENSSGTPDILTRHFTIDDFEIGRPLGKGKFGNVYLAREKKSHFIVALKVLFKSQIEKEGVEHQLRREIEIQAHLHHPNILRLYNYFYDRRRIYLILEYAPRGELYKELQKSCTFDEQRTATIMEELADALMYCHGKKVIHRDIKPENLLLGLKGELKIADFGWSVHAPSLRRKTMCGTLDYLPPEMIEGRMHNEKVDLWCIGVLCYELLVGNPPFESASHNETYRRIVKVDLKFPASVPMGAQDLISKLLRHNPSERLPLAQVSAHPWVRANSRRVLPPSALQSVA

What does the source list for `O=C(Nc1c[nH]nc1-c1nc(-c2ccc(CN3CCOCC3)cc2)c[nH]1)c1cccc(Cl)c1`?
pIC50 [1]: 5.17; Activity [2]: 72.2%; Selectivity ratio [3]: 20; pIC50 [4]: 4.50; Activity [5]: 35.86%; Activity [6]: 45.9%; Activity [7]: 1.9%; Activity [8]: 17.92%; Activity [9]: 8.12%; Activity [10]: 35.82%; inhibition [11]: Dose-dependent effect; pIC50 [12]: 6.23; Activity [13]: 17.27%; Selectivity ratio [14]: 20; pIC50 [15]: 7.24; Activity [16]: 24.55%
